Data from paper PMC5259643 (Journal of Veterinary Internal Medicine, 2017).
Read-outs that look alike come from different tables or passages of the source.

How the values were obtained:
[1] = Laryngoscopy with doxapram stimulation in dogs with brachycephalic syndrome; format: in vivo
[2] = Management of Addisonian crisis; format: in vivo, dogs; conditions: for outcome: HSS CRI 0.3 to 0.625 mg/kg/h (n = 7), dexamethasone IV 0.05 to 0.3 mg/kg (n = 8)
[3] = Transcutaneous ICG plasma disappearance rate; format: in vivo, dogs
Method in brief: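 Healthy dogs received indocyanine green 0.5 mg/kg IV daily on three days. The plasma disappearance rate was read transcutaneously with a monitor probe, and the intrasubject coefficient of variation was calculated from the daily values.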

[4] = ref previously reported data; cited from earlier work
[5] = biological target: Steroidogenic factor‐1 (SF‐1) (Canis lupus familiaris, UniProt A0A5K7W231); assay: Cortisol and mRNA in normal canine primary adrenocortical cell suspensions; format: cell-based, dogs; conditions: 10^‐8 to 10^‐5 M
Steroidogenic factor‐1 (SF‐1), sequence (A0A5K7W231 1-461): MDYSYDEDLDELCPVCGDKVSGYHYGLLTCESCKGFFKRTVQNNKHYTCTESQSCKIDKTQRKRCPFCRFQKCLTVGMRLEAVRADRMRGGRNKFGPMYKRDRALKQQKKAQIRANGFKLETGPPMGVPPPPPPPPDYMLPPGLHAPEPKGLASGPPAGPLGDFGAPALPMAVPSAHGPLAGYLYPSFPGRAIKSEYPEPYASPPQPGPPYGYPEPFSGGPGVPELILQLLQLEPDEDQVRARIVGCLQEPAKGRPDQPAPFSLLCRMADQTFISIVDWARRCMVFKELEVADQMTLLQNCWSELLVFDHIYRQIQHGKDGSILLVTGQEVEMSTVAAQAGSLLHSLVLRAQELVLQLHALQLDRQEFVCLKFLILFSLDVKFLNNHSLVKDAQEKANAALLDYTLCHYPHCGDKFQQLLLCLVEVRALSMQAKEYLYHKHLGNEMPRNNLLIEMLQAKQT
Method in brief: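 Primary adrenocortical cells from normal canine adrenals were cultured as suspensions, with synthetic ACTH added to mimic hypercortisolism. Cells were exposed to SF-1 inverse agonists, with a DMSO vehicle control. Cortisol was measured in the culture media. RT-qPCR gave relative mRNA expression of steroidogenic enzymes, SF-1 and MC2R.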

[6] = Hypothyroidism after low‐dose radioiodine in hyperthyroid cats; format: in vivo; conditions: 30 hypothyroid cats supplemented
Method in brief: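 Hyperthyroid cats successfully treated with low-dose 131I (n = 569) had serum T4 and TSH measured at 1, 3, 6, 12 and ≥18 months after treatment. Cats that developed high TSH were classed as overtly hypothyroid if T4 was low, or subclinically hypothyroid if T4 was normal.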

feline liver organoids = assay: Lipid accumulation in liver organoids exposed to free fatty acids; format: cell-based, cats; conditions: LD540, flow cytometry
Method in brief: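 Feline liver organoids were incubated with vehicle or free fatty acids and stained with the lipophilic dye LD540. Fluorescence was quantified by flow cytometry. β-oxidation of excess fatty acids was probed with a CPT-1 inhibitor and with L-carnitine supplementation.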

[7] = Sedation of dogs with stage B2 MMVD; format: in vivo
Leishmania infantum = assay: Randomized allopurinol‐controlled trial in dogs with clinical leishmaniosis; format: in vivo; conditions: bone marrow; with MGA
[8] = biological target: T1, serum angiotensin‐converting enzyme (ACE) (Canis lupus familiaris, UniProt A0A8I3S3I6); assay: Serum ACE activity after benazepril with or without pimobendan; format: in vivo, dogs; conditions: for serum ACE activity versus baseline: days 1 and 15
T1 sequence (A0A8I3S3I6 31-1241): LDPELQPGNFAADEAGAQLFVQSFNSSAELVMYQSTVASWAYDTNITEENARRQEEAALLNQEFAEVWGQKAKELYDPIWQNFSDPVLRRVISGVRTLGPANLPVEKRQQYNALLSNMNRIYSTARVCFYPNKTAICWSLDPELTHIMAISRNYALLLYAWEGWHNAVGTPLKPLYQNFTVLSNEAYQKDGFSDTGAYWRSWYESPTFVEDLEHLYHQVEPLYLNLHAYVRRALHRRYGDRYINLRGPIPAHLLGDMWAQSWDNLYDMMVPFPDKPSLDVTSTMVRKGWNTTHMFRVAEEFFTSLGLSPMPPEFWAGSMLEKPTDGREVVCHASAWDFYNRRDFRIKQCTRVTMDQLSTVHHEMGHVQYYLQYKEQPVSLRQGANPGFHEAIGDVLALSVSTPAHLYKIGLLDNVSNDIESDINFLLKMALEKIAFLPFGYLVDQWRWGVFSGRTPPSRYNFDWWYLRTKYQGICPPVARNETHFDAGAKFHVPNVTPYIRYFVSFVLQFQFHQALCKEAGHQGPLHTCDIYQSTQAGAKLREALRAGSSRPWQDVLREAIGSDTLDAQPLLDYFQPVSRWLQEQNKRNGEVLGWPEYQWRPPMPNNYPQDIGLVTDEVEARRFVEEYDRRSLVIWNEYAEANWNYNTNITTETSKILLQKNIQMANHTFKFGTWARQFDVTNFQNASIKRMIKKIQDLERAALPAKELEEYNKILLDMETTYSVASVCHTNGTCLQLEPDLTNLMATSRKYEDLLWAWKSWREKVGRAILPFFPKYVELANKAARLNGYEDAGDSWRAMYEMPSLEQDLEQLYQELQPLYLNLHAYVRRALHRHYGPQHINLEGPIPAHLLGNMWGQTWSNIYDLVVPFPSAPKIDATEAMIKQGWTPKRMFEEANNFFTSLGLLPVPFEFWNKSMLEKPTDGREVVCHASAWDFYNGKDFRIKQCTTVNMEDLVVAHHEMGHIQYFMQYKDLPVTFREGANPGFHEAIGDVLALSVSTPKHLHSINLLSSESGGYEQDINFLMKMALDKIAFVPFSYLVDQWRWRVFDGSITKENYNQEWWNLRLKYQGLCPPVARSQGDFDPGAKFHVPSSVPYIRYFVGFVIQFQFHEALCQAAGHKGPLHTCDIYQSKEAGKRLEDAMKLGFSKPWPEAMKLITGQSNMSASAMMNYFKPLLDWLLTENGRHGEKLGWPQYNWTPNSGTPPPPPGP
Method in brief: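 In a prospective, randomised, parallel-group design, 48 healthy beagles were split into four groups: placebo twice daily; benazepril 0.5 mg/kg once each morning; benazepril 0.25 mg/kg twice daily; or benazepril 0.25 mg/kg plus pimobendan 0.125 mg/kg, both twice daily. Dosing was oral for 15 days. Serum ACE was assayed radio-enzymatically at baseline, at 12 post-dose times on day 1, and on day 15 (steady state).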

[9] = system: bacteria isolated from urinary cultures; assay: Urine culture sensitivity in dogs with DM and/or HAC; format: cell-based
E.Coli = assay: Cat with E.coli associated granulomatous colitis; format: in vivo
[10] = system: Aelurostrongylus abstrusus; Angiostrongylus vasorum; assay: Lungworm infection in cats and dogs in Rome treated with fenbendazole; format: in vivo
Method in brief: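 Animals were diagnosed by faecal testing, BAL, lung cytology or post mortem. All received fenbendazole 50 mg/kg for 3 weeks, with further therapy according to clinical status; outcome was recorded.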

[11] = dogs with HAC; ref other studies; cited from earlier work
Troglostrongylus brevior = assay: Anthelmintic treatment of feline lungworm infection; format: in vivo, cats; conditions: single administration; moxidectin n = 2, emodepside n = 1
T. brevior/A. abstrusus = assay: Anthelmintic treatment of feline lungworm infection; format: in vivo, cats; conditions: five of six cats
Method in brief: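 Cats with natural Troglostrongylus brevior/Aelurostrongylus abstrusus co-infection were treated with one of: single topical emodepside (n = 1), single oral milbemycin oxime (n = 2), or moxidectin given two (n = 2) or three (n = 1) times. Clinical course and time to recovery were followed.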

[12] = Simvastatin in dogs with hyperlipidemia; format: in vivo; conditions: three months; n = 5; range 181–399
[13] = Oral torasemide in cats with CHF; format: in vivo
Method in brief: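 Cats with CHF, previously on furosemide (median 6 mg/kg/24 h), were switched to oral torasemide. The median starting dose was 0.5 mg/kg/24 h (range 0.1–0.75), given once daily or split twice daily. Renal values and potassium were rechecked at follow-up.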

[14] = Cortisol monitoring in dogs with hyperadrenocorticism on trilostane; format: in vivo
Method in brief: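 Multicentre open-label prospective study in dogs with hyperadrenocorticism on trilostane. Serum cortisol was measured pre-trilostane, 3 h post-trilostane, and 1 h post-ACTH stimulation.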

[15] = Echocardiography, blood pressure and heart rate before and after sedation; format: in vivo, cats; conditions: ten minutes after sedation
Capillaria aerophila = assay: Anthelmintic treatment of feline lungworm infection; format: in vivo, cats; conditions: single administration, one cat

CCN1CC(CCN2CCOCC2)C(c2ccccc2)(c2ccccc2)C1=O.Cl (stereo not drawn) [Dxp, doxapram hydrochloride]
mean degree of laryngeal collapse (0 to 3) ([1]; after 1.1 mg/kg IV, before 1.64 [0–3], P < 0.001, 26 dogs): 1.07 [0–3] | laryngeal abduction ([1]; after injection): significant abduction of laryngeal cartilages could be observed in all dogs

C[C@]12CCC(=O)C=C1CC[C@@H]1[C@@H]2[C@@H](O)C[C@@]2(C)[C@H]1CC[C@]2(O)C(=O)COC(=O)CCC(=O)O [HSS, hydrocortisone sodium succinate]
outcome [2]: all patients surviving to discharge | median time for Na+ concentration to normalise ([2]; group A (HSS) versus group B (dexamethasone), P = 0.0424): significantly shorter in group A compared to group B

CC1(C)C(/C=C/C=C/C=C/C=C2\N(CCCCS(=O)(=O)O)c3ccc4ccccc4c3C2(C)C)=[N+](CCCCS(=O)(=O)[O-])c2ccc3ccccc3c21 [ICG, Indocyanine green]
mean ICG‐PDR ([3]; day one, 0.5 mg/kg IV, six healthy Beagles, transcutaneous): 7.8 ± 3.4 %/min | mean ICG‐PDR ([3]; day three): 7.9 ± 2.6 %/min | mean ICG‐PDR ([3]; day two): 8.8 ± 3.7 %/min | highest individual %CV ([3]; dog, in vivo): 52.5% | mean intrasubject %CV of ICG‐PDR ([3]; three consecutive days): 35.9 ± 16.8% | mean ICG‐PDR [4]: 7.79 ± 3.3 %/min

CCOC(=O)C(C)Oc1cccc2c(=O)n(CC(=O)Nc3ccc4c(c3)OCCO4)ccc12 (stereo not drawn) [IsoqA]
effect on cortisol production [5]: no significant effect on cortisol production

N[C@@H](Cc1cc(I)c(Oc2cc(I)c(O)c(I)c2)c(I)c1)C(=O)O [Levothyroxine]
serum TSH and creatinine [6]: significantly decreased both serum TSH and creatinine concentrations

C[N+](C)(C)C[C@H](O)CC(=O)[O-] [L‐carnitine]
lipid accumulation under excess FFA (feline liver organoids): attenuated

Cc1cccc(C(C)c2cnc[nH]2)c1C (stereo not drawn) [M group, medetomidine]
regurgitant jet area (ARJ/LAA) ([7]; T1, 30 minutes after medetomidine, n = 8 per group): significantly decreased | body weight‐indexed LVIDs ([7]; T1, P < 0.05): increased | shortening fraction ([7]; T1, P < 0.05): decreased

Oc1ncnc2[nH]ncc12 [allopurinol]
parasite load by RT‐QPCR (Leishmania infantum): significantly reduced parasite load

CCOC(=O)[C@H](CCc1ccccc1)N[C@H]1CCc2ccccc2N(CC(=O)O)C1=O [benazepril]
serum ACE activity versus baseline ([8]; group B, 0.5 mg/kg once daily PO): significant reductions in serum ACE activity compared to baseline | serum ACE activity versus baseline ([8]; group C, 0.25 mg/kg twice daily PO): significant reductions in serum ACE activity compared to baseline | 0.25 mg/kg twice daily compared to 0.5 mg/kg once daily ([8]; non‐inferiority shown): equivalent inhibition of serum ACE activity

C[C@@H]1C[C@H]2[C@@H]3CCC4=CC(=O)C=C[C@]4(C)[C@@]3(F)[C@@H](O)C[C@]2(C)[C@@]1(O)C(=O)CO [dexamethasone]
outcome [2]: all patients surviving to discharge

CCN1CCN(c2cc3c(cc2F)c(=O)c(C(=O)O)cn3C2CC2)CC1 [enrofloxacin]
bacterial resistance [9]: 38% | clinical response (E.Coli; 5 mg/kg SID for 6 weeks, one cat): complete resolution of clinical signs | remission sustained (E.Coli; to date): 4 months

CCOC(=O)[C@@]1(CCCCCCOc2ccc(Cl)cc2)CO1 [etomoxir]
lipid accumulation under excess FFA (feline liver organoids): enhanced

COC(=O)Nc1nc2ccc(Sc3ccccc3)cc2[nH]1 [fenbendazole]
outcome in dogs ([10]; 50 mg/kg for 3 weeks plus other therapy, 21 dogs): Five dogs died; the others recovered | outcome in cats ([10]; 50 mg/kg for 3 weeks, 20 cats): fully recovered

Clc1ccc(C(c2ccccc2Cl)C(Cl)Cl)cc1 (stereo not drawn) [mitotane]
mean survival time [11]: 985 ± 57 days

CO/N=C1\C[C@]2(C[C@@H]3C[C@@H](C/C=C(\C)C[C@@H](C)/C=C/C=C4\CO[C@@H]5[C@H](O)C(C)=C[C@@H](C(=O)O3)[C@]45O)O2)O[C@H](/C(C)=C/C(C)C)[C@H]1C [moxidectin]
time to recovery (Troglostrongylus brevior): 14 to 42 days | time to being healthy (T. brevior/A. abstrusus): 14 to 42 days

CCC(C)(C)C(=O)O[C@H]1C[C@@H](C)C=C2C=C[C@H](C)[C@H](CC[C@@H]3C[C@@H](O)CC(=O)O3)[C@H]21 [simvastatin]
plasma cholesterol [12]: 298 ± 109.9

Cc1cccc(Nc2ccncc2S(=O)(=O)NC(=O)NC(C)C)c1 [torasemide]
main adverse clinical effect ([13]; in vivo): worsening azotaemia | tolerability ([13]; in vivo): tolerated by this population of cats with CHF | median survival time after commencing torasemide ([13]; range 7–177 d, 11 cats): 48 days

C[C@]12CC[C@H]3[C@@H](CC[C@@]45O[C@@H]4C(O)=C(C#N)C[C@]35C)[C@@H]1CC[C@@H]2O [trilostane]
median cortisol pre‐trilostane ([14]; 21 dogs, 45 pairs on same dose): 114.0 nmol/L | median cortisol 1 hour post‐ACTH stimulation ([14]; dog, in vivo): 110.0 nmol/L | median cortisol 3 hours post‐trilostane ([14]; significantly lower than the other two): 53.5 nmol/L | mean survival time [11]: 1051 ± 78 days

dexmedetomidine and buprenorphine
IVSd, IVSs, LVPWd, LVPWs, Ao, La/Ao, pulmonic acceleration time [15]: did not differ pre‐ and post‐sedation | LVIDd, LVIDs, RVIDd, LA, pulmonic deceleration time, SBP, DBP, MAP ([15]; 50 cats, P ≤ 0.022): increased after sedation | Vmax Ao, Vmax A pulm, FS, AT/DT and HR ([15]; P < 0.0001): decreased after sedation

eprinomectin
outcome (Capillaria aerophila): healthy after two weeks
